# Results pooled from the literature.
# Compare with care: the assays were run in different laboratories.
Compound,tested on,test,conditions,measurement,result
O=c1oc2c(O)c(O)cc3c(=O)oc4c(O)c(O)cc1c4c23,Streptococcus mutans,"microbial growth, broth dilution",24 h,MIC,100 µg/mL
NCCCC(=O)Nc1ccccc1/N=c1\cc(-c2ccc3c(c2)OCO3)oc2ccccc12,HCT-116,"cell growth or viability, CCK-8",1 µM,inhibition,6.97%
CC(=O)NC[C@H]1CN(c2ccc(N3CCOCC3)c(F)c2)C(=O)O1,Streptococcus pyogenes,microbial growth,clinical isolate,MIC90,2 µg/mL
Nc1nc2ccc(-c3c/c(=N\c4ccccc4NC(=O)CCN4CCOCC4)c4ccccc4o3)cc2o1,HCT-116,"cell growth or viability, CCK-8",1 µM,inhibition,-4.11%
O=C1OC[C@H]2OC(O)[C@H](O)[C@@H](O)[C@@H]2OC(=O)c2cc(O)c(O)c(O)c2-c2c(O)c(O)c3oc(=O)c4c(c(O)c(O)c5oc(=O)c2c3c54)-c2c1cc(O)c(O)c2O (mixture of isomers),Streptococcus mutans,"microbial growth, disc diffusion",500 µg/disc,inhibition zone,15 mm
c1ccc(Oc2ccc(Nc3c4c(nc5ccccc35)CCC4)cc2)cc1,Leishmania infantum,"parasite growth, MTT",promastigote,IC50,530 nM
NCCCCC(=O)Nc1ccccc1/N=c1\cc(-c2ccc3c(c2)OCO3)oc2ccccc12,HCT-116,"cell growth or viability, CCK-8",1 µM,inhibition,3.02%
C[C@@H]1O[C@@H](OC[C@H]2O[C@@H](Oc3c(-c4ccc(O)c(O)c4)oc4cc(O)cc(O)c4c3=O)[C@H](O)[C@@H](O)[C@@H]2O)[C@H](O)[C@H](O)[C@H]1O,Streptococcus mutans,"microbial killing, broth dilution",,MBC,400 µg/mL
COc1ccc(NC(=O)NCc2cn(Cc3ccc(C)cc3)nn2)cc1,PC-9,"cell growth or viability, CCK-8","50 µM, 72 h",viability,113%
Cc1nc(Nc2ncc(C(=O)Nc3c(C)cccc3Cl)s2)cc(N2CC[C@H](O)C2)n1,DOHH-2,"cell growth or viability, ATP luminescence","10 µM, 72 h",inhibition,86%
COc1ccc2/c(=N/c3ccccc3NC(=O)CN)cc(-c3ccc4c(c3)OCCO4)oc2c1,HCT-116,"cell growth or viability, CCK-8",1 µM,inhibition,11.4%
O=C(O[C@@H]1O[C@@H]2COC(=O)c3cc(O)c(O)c(O)c3-c3c(cc(O)c(O)c3O)C(=O)O[C@H]([C@H]1O)[C@@H]2O)c1cc(O)c(O)c(O)c1,Streptococcus mutans,"microbial growth, broth dilution",24 h,MIC,200 µg/mL
C[C@@H]1[C@H](O)[C@@H](C)/C=C/C=C/C=C/C=C/C=C/C=C/C=C/[C@H](O[C@@H]2O[C@H](C)[C@@H](O)[C@H](N)[C@@H]2O)C[C@@H]2O[C@](O)(C[C@@H](O)C[C@@H](O)[C@H](O)CC[C@@H](O)C[C@@H](O)CC(=O)O[C@H]1C)C[C@H](O)[C@H]2C(=O)O,Leishmania infantum,"parasite growth, MTT",promastigote,IC50,1490 nM
